MrgX1 ag = activates human MrgX1 receptor signaling; Q96LB2; actives 0.44% (n = 310,000); B-score at 10 µM; AID 588627; MrgX1-HEK293 cells, Fluo-4 calcium fluorescence, agonist mode; hits give high values;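 active = calcium response B-score plate-corrected fluorescence ratio at least 3 library SD, with starting fluorescence B-score inside 5 SD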
Target sequence (Q96LB2 whole entry, looked up): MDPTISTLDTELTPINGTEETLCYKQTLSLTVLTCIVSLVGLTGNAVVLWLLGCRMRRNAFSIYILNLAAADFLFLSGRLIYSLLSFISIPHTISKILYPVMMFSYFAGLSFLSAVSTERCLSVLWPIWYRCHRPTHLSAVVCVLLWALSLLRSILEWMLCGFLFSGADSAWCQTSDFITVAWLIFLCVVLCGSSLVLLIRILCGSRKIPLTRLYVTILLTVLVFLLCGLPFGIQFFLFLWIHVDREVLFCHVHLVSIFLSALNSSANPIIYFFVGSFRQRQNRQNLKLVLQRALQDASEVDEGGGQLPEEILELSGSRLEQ
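Material – MrgX1-expressing HEK293 cells · Input – 15,000 cells seeded per well · Dosing – compound as first of three additions · Times – overnight seeding, then 1 h dark dye loading · Measured by – kinetic Fluo-4 NW fluorescence of intracellular calcium · Read-out – B-scored fluorescence response ratio · Benchmarks – positive and negative control wells on each plate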
RGS4 act = potentiators or activators of RGS4. HEK293 M3R/inducible RGS4, carbachol calcium flux Fluo4; hits give low values. B-score at 10 µM. actives 0.92% (n = 310,000). AID 463111;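 active = B-score of the integrated calcium signal more than 4 SD below the library mean, with starting fluorescence not abnormally high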;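 also: negative B-score means reduced calcium response which marks RGS4 activation or potentiation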
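Reagent: ECmax carbachol challenge; Test system: M3R-expressing HEK293 line, RGS4 induced by doxycycline; Schedule: overnight RGS4 induction, 30 min dye load 37 °C, 20 min compound RT; Detection: calcium dye Fluo4 fluorescence; Read-out: Agonist-evoked peak-minus-minimum fluorescence over baseline, integrated ratio, B score.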
RGS4 block = human RGS4 inhibition; AID 463165; HEK293 M3R/RGS4 inducible, Fluo-4 calcium flux; hits give high values; triggered by carbachol at its EC20; actives 0.45% (n = 310,000); B-score at 10 µM;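 active = B-score, a plate-corrected calcium signal, over three deviations above library mean, with baseline fluorescence within five deviations of library mean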;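 also: RGS4 expression induced by doxycycline in cells with stable M3 receptor; B-score is computed from the integrated fluorescence ratio over baseline after carbachol; higher B-score means a larger calcium signal and so more RGS4 inhibition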
Target sequence (P49798 whole entry, looked up): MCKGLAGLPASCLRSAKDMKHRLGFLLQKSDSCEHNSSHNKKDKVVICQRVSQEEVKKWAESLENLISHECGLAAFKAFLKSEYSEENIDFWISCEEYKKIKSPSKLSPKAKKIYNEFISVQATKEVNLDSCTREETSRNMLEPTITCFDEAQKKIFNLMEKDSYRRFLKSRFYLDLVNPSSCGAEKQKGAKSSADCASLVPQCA
MrgX1 antag = blocks BAM8-22 activation of human MrgX1 receptor; Q96LB2; AID 588676; actives 1.3% (n = 310,000); MRGX1-HEK293 calcium flux, Fluo-4, BAM8-22 antagonism; hits give low values; B-score at 10 µM;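 active = calcium-response B-score plate-corrected more than 3 library SD below zero, starting fluorescence within 5 deviations, no agonist response on first addition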;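 also: peak minus trough fluorescence over baseline after final BAM8-22 challenge near maximal dose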
MrgX1 allo act = human MrgX1 positive allosteric modulation, primary screen; Q96LB2; MrgX1-HEK293, Fluo-4 calcium flux, FDSS; hits give high values; B-score at 10 µM; actives 0.63% (n = 310,000); AID 588675;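 active = plate-corrected calcium response at least 3 library SD above typical, normal starting fluorescence, not activating the receptor alone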;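 also: compound read alongside a low EC10 to EC30 dose of BAM8-22 agonist; peak minus trough fluorescence over baseline measured at the second addition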
Of the large screens only hits and unclear results are named; the others gave an inactive call. Most compounds without a hit are left out; they make up all but 3.5% or so of the library.

CCCCN(CCCC)c1nc(OC)nc(-n2nnc(C(C)=O)c2C)n1	none
COc1ccccc1C(CNC(=O)c1ccc(-c2ccccc2Cl)o1)N1CCCC1 (stereo unspecified)	RGS4 act -7.06
CSc1nc(NCc2ccco2)c2c3c(sc2n1)CN(C)CC3	RGS4 act -7.68, MrgX1 antag -4.7
CCOC(=O)C1=NNC(C(=O)c2ccc(Cl)cc2)C1c1ccccc1 (stereo unspecified)	none
CN(C)/N=C/C=C1\CCC/C(=C/c2cccs2)C1=O	MrgX1 allo act 9.42
Cn1c(-c2ccccn2)[n+](C)c2ccccc21	none
CCOC(=O)c1c(NC(=O)Cn2cnc([N+](=O)[O-])n2)sc2c1CCC(C)C2 (stereo unspecified)	none
CCOc1cc(S(=O)(=O)NCCCN2CCOCC2)c(C)cc1C	none
CCCn1c(=O)c(C#N)cn(C2CC2)c1=O	none
CC(C)NC[C@@H](O)c1ccc(O)c(O)c1	MrgX1 ag 31.9
CCN(C(=O)CN1C(=O)COc2ccc(S(=O)(=O)N3CCCCCC3)cc21)c1cccc(C)c1	MrgX1 ag 38.1
COc1cc(/C=C2/C(=N)N3N=C(CC(=O)N4CCOCC4)SC3=NC2=O)ccc1OCc1ccccc1F	MrgX1 allo act 17
CCOc1cc(/C=C(\C#N)C(=O)Nc2ccccc2C(=O)O)ccc1OC(=O)c1ccc(C)cc1	MrgX1 antag -4.9
COc1ccc(NC(=O)Cn2nc(C(=O)O)c3ccccc3c2=O)cc1OC	none
CC(C)CCn1c(COc2ccccc2)n[nH]c1=S	RGS4 act -7.1
Cc1cc(/C=C2\SC(=S)NC2=O)c(C)n1-c1ccccc1	none
O=C(N/N=C/c1cccc2nccnc12)c1ccncc1	RGS4 act -8.31
S=C(NCCc1ccccc1)NN=C1CCCCCC1	MrgX1 allo act 7.4
Cc1csc(NC(=O)CCCC(=O)c2ccccc2)n1	none
O=C(c1cccc(C(F)(F)F)c1)C1CCCN(C(=O)CCn2cnnn2)C1 (stereo unspecified)	none
O=Nc1c(-c2cccc([N+](=O)[O-])c2)nc2ncccn12	RGS4 block 6.2
Cn1cccc1/C=N\NC(=O)C1COc2ccc(C(C)(C)C)cc2O1 (stereo unspecified)	MrgX1 allo act 8.09
Cc1ccc(CNC(=O)Cn2nnc(C(=O)Nc3cc(C)ccc3C)c2N)cc1	none
CCOC(=O)c1c(S(=O)(=O)N2CCN(c3ccc(F)cc3)CC2)c(C)n(C)c1C	none
CN(C)/C=C1\C(=O)N(c2ccc([N+](=O)[O-])cc2)N=C1c1ccccc1	MrgX1 ag 50
CC1CCN(CCOCCOc2ccc(Br)cc2Cl)CC1	RGS4 act -7.2
Cc1onc(-c2ccc(Cl)cc2Cl)c1-c1csc(COc2ccccc2)n1	RGS4 act -7.3
COc1cc(C(=O)NCCOc2cccc(C)c2)c(Br)c(OC)c1OC	RGS4 act -7.2
CCn1ccnc1[C@@H]1C[C@H]2CN(c3ccccc3OC)C(=O)[C@]23CCCN13	none
COCCN=c1scc(-c2ccc3c(c2)NC(=O)CO3)n1/N=C(\C)c1ccc(O)cc1	MrgX1 antag -5.4
CSc1ccc(CCNC(=O)c2ccc(CS(=O)Cc3ccccc3Cl)o2)cc1 (stereo unspecified)	MrgX1 antag -6
N=C1S/C(=C\c2ccco2)C(=O)N1c1ccc2c(c1)OCO2	none
Cc1nn(-c2ccc(N3CCOCC3)nn2)c(C)c1CCC(=O)Nc1ccc(F)cc1	none
CC(C)Cn1c(=O)c(C(=O)Nc2cnccn2)c(O)c2ccccc21	none
Cc1ccc(-n2nc3c(c2NC(=O)C(C)C)CS(=O)(=O)C3)cc1	none
O=C(CSc1ccc(-c2nc3ccccc3[nH]2)cn1)Nc1ccc(S(=O)(=O)N2CCCC2)cc1	RGS4 act -7.1
O=C1/C(=C/c2ccc([N+](=O)[O-])cc2)CCc2ccccc21	none
Cc1ccc(NC(=O)c2cnccn2)cc1C	none
CN(C)c1ccc(/C=C(\NC(=O)c2ccccc2)C(=O)NCc2ccncc2)cc1	none
O=C1N/C(=C/c2cccn2-c2ccccc2)C(=O)N1Cc1ccc(F)cc1	none
CCn1c(C)c(C)c2cc(C(=O)NCCCN3CCCCC3C)ccc21 (stereo unspecified)	none
O=C(/C=C/Nc1ccc(Br)cc1F)c1ccccc1	MrgX1 antag -6
O=C(Nc1nc(-c2cc(F)ccc2F)cs1)C1=COCCO1	MrgX1 antag -5.1
CN(C)CCCOc1cccc(Oc2ccccc2)c1	RGS4 act -7.5
COc1ccc(CNC(=O)CNC(=O)c2ccc(C(C)(C)C)cc2)cc1OC	none
COC(=O)c1sc(NC(=O)C(C)C)c(C(=O)OC)c1C	none
O=C(CN1C(=O)S/C(=C/c2ccc(N3CCOCC3)cc2)C1=O)N1CCOCC1	RGS4 act -7.2
COc1ccccc1C(=O)NCC(=O)OCC(=O)Nc1ccc2[nH]c(=O)[nH]c2c1	none
CCCOC(=O)c1ccc(NC(=O)C2C3C=CC(O3)C2C(=O)O)cc1 (stereo unspecified)	MrgX1 allo act 7.93
COc1ccc(C(=O)/C=C2/C(=O)Nc3ccccc32)cc1OC	RGS4 block 12
CC[N+](C)(CC)CCOC(=O)C(O)(c1ccccc1)C1CCCCC1 (stereo unspecified)	none
CC(C)N(C(=O)c1nn(C)c2c1CSc1ccccc1-2)C1CCCCC1	MrgX1 allo act 15
O=C(/C(=C/c1cccnc1)n1ccnc1)c1ccc(Cl)cc1Cl	MrgX1 ag 33
CC(C)(C)C(=O)NC(=S)NNC(=O)c1ccc(-c2ccccc2)cc1	MrgX1 ag 179, RGS4 act -7.5
CC(NC(=O)C1CCC(CNS(=O)(=O)c2ccccc2)CC1)c1ccccc1 (stereo unspecified)	none
CCOc1ccc(C(CC(=O)O)NC(=O)COc2ccccc2)cc1OC (stereo unspecified)	MrgX1 antag -5.8
CC1(C)Oc2ccc3ccc(=O)oc3c2/C(=C/Nc2ccccc2)C1=O	none
CS(=O)(=O)c1nc(-c2ccco2)cc(C(F)(F)F)n1	RGS4 act -7.03
CCn1cc(/C=C/C(=O)Nc2c(C)nn(Cc3ccccc3)c2C)cn1	none
Cc1ccc(-c2nn(-c3ccccc3)cc2C=C2C(=O)CC(C)(C)CC2=O)cc1	RGS4 block 11
Cc1ccc(S(=O)(=O)N2[C@@H](c3ccccc3F)C(C(=O)O)=CC[C@H]2c2cccc(C)c2)cc1	MrgX1 allo act 11 (no result: RGS4 act, RGS4 block)
Nc1c(C(=O)N/N=C/c2ccc(F)cc2)oc2nc(-c3ccccc3)cc(-c3ccco3)c12	MrgX1 antag -5.42
Cc1onc(-c2c(Cl)cccc2Cl)c1C(=O)N1CCc2ccccc21	RGS4 act -7.6
CC1CCN(CCCCOc2ccc(C(=O)c3ccccc3)cc2)CC1	RGS4 act -9.6
Cc1cccc(N2CN=C3SCC(=O)N3C2)c1	none
O=C(CSc1ccccn1)Nc1nonc1[N+](=O)[O-]	MrgX1 ag 38
O=C(/C=C/c1ccoc1)c1ccccc1O	none

High-throughput results: PubChem BioAssay, Johns Hopkins Ion Channel Center
